The list is not random: actives were taken first. Their share in the collection is about 2.6%.
S1P3 ag: S1P3 (human) receptor agonism | S1P3 NFAT-BLA reporter cells, FRET ratio; relative to 1 µM S1P, basal subtracted | AID 373 | activation, % at 4.5 µM | 60,000 compounds, 0.1% hits | Q99500;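 active = activation above the screen-wide mean plus 3 SD, cut at about 4.5% in these data, passing the limit was not always enough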
Target sequence (Q99500 whole entry, looked up): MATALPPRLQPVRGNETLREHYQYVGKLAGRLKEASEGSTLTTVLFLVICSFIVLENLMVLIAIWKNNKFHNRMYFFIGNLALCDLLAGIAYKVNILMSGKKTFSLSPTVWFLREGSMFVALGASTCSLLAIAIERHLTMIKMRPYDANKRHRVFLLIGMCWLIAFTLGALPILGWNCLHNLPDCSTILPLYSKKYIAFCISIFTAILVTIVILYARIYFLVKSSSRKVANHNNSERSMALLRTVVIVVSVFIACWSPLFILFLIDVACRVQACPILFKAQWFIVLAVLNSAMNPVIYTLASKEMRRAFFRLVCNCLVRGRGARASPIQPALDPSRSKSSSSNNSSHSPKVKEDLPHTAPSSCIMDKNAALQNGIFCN
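Assay system: stable CHO line with human S1P3, Gα16, NFAT-BLA reporter; Detection: FRET β-lactamase substrate fluorescence, excitation 405 nm, 460/535 nm emission ratio, background-subtracted; Read-out: percent activation versus median 1 µM S1P response, basal-subtracted, per plate; Incubation: cells plated overnight, compound 4 h 37 °C, substrate 2 h RT.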
5HT1E ag: activates the human 5-HT1E serotonin receptor. AID 574. P28566. CHO 5-HT1E Ga15 NFAT-bla reporter, FRET; 0% DMSO wells, 100% control agonist wells. 65,000 compounds, 0.69% hits. activation, % at 6 µM;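 active = activation above a set limit, the screen-wide mean activation plus 3 SD, cut at about 8.5% in these data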;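 note: 100% = positive control agonist at 1 µM giving full maximal response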
HTR1A agonist: 5-HT1a (human) receptor agonism | 65,000 compounds, 0.56% hits | P08908 | AID 567 | CHO 5-HT1a Ga15 NFAT-bla reporter, FRET ratio; 0% basal, 100% maximal reference agonist | activation, % at 10 µM;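 active = activation above the screen-wide mean activation plus 3 SD, cut at about 19% in these data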;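 note: 0% = DMSO wells and 100% = 5-CT at EC100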
HTR1E antagonist: antagonists of human 5-HT1E serotonin receptor | 65,000 compounds, 0.99% hits | inhibition, % at 6 µM | AID 571 | CHO 5-HT1E Ga15 NFAT-bla reporter, FRET, antagonist;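 active = inhibition above a set limit, the mean inhibition across every tested compound plus 3 SD, cut at about 29% in these data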;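 note: signal is the 460 over 535 nm emission ratio of beta-lactamase substrate; 0% = agonist plus DMSO wells and 100% = wells without agonist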
5-HT1A blocker: 5-HT1a (human) receptor antagonism. CHO 5-HT1a Ga15 NFAT-bla reporter, antagonist mode. 62,000 compounds, 0.68% hits. P08908. inhibition, % at 10 µM. AID 612;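 active = inhibition above the mean of all tested compounds plus 3 SD, cut at about 43% in these data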;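 note: receptor stimulated by 5-CT agonist at 100 nM near EC80; beta-lactamase reporter measured by ratiometric fluorescence of a cleavable substrate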
* marks the source's active call; other numbers are inactive results; / = no result shown.

SMILES	S1P3 ag	5HT1E ag	HTR1A agonist	HTR1E antagonist	5-HT1A blocker
COc1ccc(CNCCNC(=O)c2nonc2N)cc1OC	/	-0.2	-1.7	2.7	-3.0
COc1ccc(Cl)cc1C(=O)Nc1nnn(C)n1	-0.2	-0.4	2.0	9.2	2.7
CCOC(=O)N1CCN(CC(O)c2ccc3cc[nH]c3c2)CC1 (stereo not given)	22.9	-0.9	0.8	1.7	2.5
Cc1ccc2c(c1)NC(=O)C(CC(=O)NCCCN1CCN(c3cc(C)ccc3C)CC1)O2 (stereo not given)	-0.9	0.9	-1.7	-6.7	47.3*
COc1ccccc1C1CC(c2ccccc2)Nc2ncnn21 (stereo not given)	-0.5	1.7	-3.2	-4.9	5.6
COc1cccc(NC(=O)CSc2ncnc3c2oc2ccccc23)c1	-1.7	-1.0	2.3	31.2*	6.0
CCOCCCn1c(=S)[nH]c2cc(C(=O)NCCOC)ccc2c1=O	/	16.2*	1.0	1.4	2.2
CCN(CC)S(=O)(=O)c1ccc(/C(O)=C(\C#N)c2nc3ccccc3n2C)cc1	-0.5	0.0	15.2	38.8*	-22.7
O=C(O)CC1C(=O)NCCN1Cc1ccc(F)c(F)c1 (stereo not given)	0.1	22.3*	-5.2	-4.0	-12.7
CCc1nn(C(C)C(=O)NCCN2CCN(c3cccc(C)c3C)CC2)c(=O)c2cc3occc3n12 (stereo not given)	-0.5	62.1*	10.6	-5.7	40.5
N#Cc1c(-c2cccs2)cc(-c2cccnc2)nc1N	-0.6	1.4	3.3	44.2*	5.5
CN(C)C(=O)CSc1cccc2cccnc12	-0.9	-0.1	1.1	39.2*	32.8
CCOc1ccc(N2C(=O)CC(N3CCN(C4CCc5ccccc5C4)CC3)C2=O)cc1 (stereo not given)	-1.6	-0.8	-2.7	4.1	8.9
Cc1cccn2c(=O)c3cc(C(=O)N4CCc5ccccc5C4)n(C)c3nc12	0.6	1.0	-1.9	-6.3	-10.6
Cc1cc(-c2nn3c(-c4ccccc4)nnc3s2)c2ccccc2n1	-0.3	1.9	-0.6	29.9*	0.3
COc1ccc(-c2nnc(SCc3ccccc3F)o2)cc1OC	1.1	-0.3	-1.4	29.9*	9.7
COc1ccc(-c2cnnn2-c2ccc(NC(=O)c3ccco3)cc2)cc1OC	/	-0.3	0.7	47.0*	7.3
Nc1nnnn1/N=C/C(Br)=C/c1ccccc1	-1.4	1.4	-1.8	47.5*	85.4*
CC1=CC(C)(C)Nc2ccc(OC(=O)c3cccnc3)cc21	0.3	4.2	16.8	30.4*	25.8
COc1cccc(-c2cc(C(=O)N3CCN(C(c4ccccc4)c4ccccc4)CC3)no2)c1	-2.4	3.0	-1.0	-13.6	51.8*
CCOC(=O)CS(=O)(=O)c1nc(-c2ccccc2)cc(C(F)(F)F)n1	-0.7	4.6	-6.6	107.8*	104.8*
COc1ccccc1N1CCN(C(c2ccc(F)cc2)c2nnnn2C(C)C)CC1 (stereo not given)	-0.6	0.6	-3.3	6.6	42.6*
COc1cccc(NC(=O)CSc2nc3c(c(=O)n2C)SC(C)C3)c1 (stereo not given)	-1.3	0.5	1.8	-16.7	-12.8
COCCOC(=O)c1c(C)nc(SCC(=O)Nc2ccc(OC)cc2)c(C#N)c1-c1ccco1	-1.1	-0.1	5.3	34.0*	/
Cc1ccc(CNC(=O)c2cc3c(=O)n4ccccc4nc3n(CC3CCCO3)c2=N)cc1 (stereo not given)	10.9	3.8	31.8*	-12.6	/
SMILES	S1P3 ag	5HT1E ag	HTR1A agonist	HTR1E antagonist	5-HT1A blocker
Cc1ccc(-c2nnc(SCc3ccccc3F)o2)cc1	-0.1	-0.7	0.3	-1.0	3.6
CCOC(=O)CCS(=O)(=O)c1nc(-c2ccccc2)cc(C(F)(F)F)n1	-1.3	1.4	-0.2	54.3*	86.3*
CCCCC(c1nnnn1CC1CCCO1)N1CCN(c2cc(Cl)ccc2C)CC1 (stereo not given)	-1.6	-0.3	-0.2	-10.8	36.3
Cc1ccc(C2CC(C(F)(F)F)n3ncc(C(=O)NCc4ccco4)c3N2)cc1 (stereo not given)	-1.3	-0.9	-4.0	-1.1	-1.4
Nc1nnnn1/N=C/C=C/c1ccccc1	-0.8	-1.4	6.9	7.1	1.5
Cc1ccc(C(C)C)c(OCCNc2nc3c(c(=O)n(C)c(=O)n3C)n2C)c1	-0.7	0.3	-1.3	-2.2	/
Oc1c(C(Nc2ccccn2)c2ccccn2)ccc2cccnc12 (stereo not given)	0.0	0.5	-2.3	43.2*	48.5*
CCOC(=O)c1c(N)c(C#N)cn1-c1ccccc1	0.5	0.1	-1.6	6.2	-4.6
N#Cc1c(-c2cccs2)cc(-c2ccccn2)nc1N	-0.3	2.1	5.7	42.7*	5.0
CCNc1nc(N)nc(Oc2ccc(OCCOc3ccc(Cl)cc3Cl)nn2)n1	0.6	1.6	-4.0	4.1	-3.4
C1CNCCNCCNCCN1	-3.3	-0.3	2.4	-8.7	/
O=C1c2ccccc2C(Nc2ccc(Cl)cn2)N1c1cccnc1 (stereo not given)	-0.8	-0.2	-2.4	9.4	2.2
O=C(Nc1ccc2c(c1)OCO2)c1cccc2c1C(=O)N(Cc1cccnc1)C2	-0.2	0.6	-1.0	1.0	-9.5
CCNC(=O)C1CC(=O)N(CC)C(=Nc2cc(Cl)c(O)c(Cl)c2)S1 (stereo not given)	-0.9	0.0	-3.9	-4.9	1.6
Cc1ccc2nc(C(F)(F)F)c(C#N)c(N)c2c1	-3.7	-1.3	-0.8	34.7*	/
Cc1c(NC(=O)C(C)Sc2nc3ccccc3c(=O)n2CCO)c(=O)n(-c2ccccc2)n1C (stereo not given)	-0.5	-0.7	-3.5	-0.9	-14.9
COc1ccccc1-c1n[nH]c(=S)n1-c1ccccc1	-0.9	-0.7	-1.4	-5.6	5.4
Cc1cc(/C=N/n2cnnc2)c(C)n1-c1ccc(C(=O)O)cc1	-1.6	-0.6	-3.0	-5.5	-14.6
O=C(O)C1CCCCC1C(=O)NCCc1ccncc1 (stereo not given)	-0.3	-0.7	-3.7	-0.2	0.9
C=CS(=O)(=O)c1ccc(Oc2ccc(S(=O)(=O)C=C)cc2)cc1	-0.6	-0.6	-4.0	102.8*	105.6*
CCOC(=O)CS(=O)(=O)c1nc(-c2ccc(F)cc2)cc(C(F)(F)F)n1	-2.2	3.3	-10.0	81.8*	102.5*
COC(=O)c1cc(C(=O)OC)cc(S(=O)(=O)Nc2ccc(Cl)c(N)c2)c1	-0.2	-0.5	4.7	-1.1	-14.8
Nc1nc(-c2ccccc2)cc(-c2ccccc2O)n1	0.4	0.2	-1.2	-3.0	57.2*
COc1ccc(C)cc1-n1nnnc1SCc1cc(=O)n2cc(C)ccc2n1	-0.1	-0.2	-1.3	9.2	7.4
Cc1ccc2c(c1)c1c(n2CC(O)Cn2c(C)nc3ccccc32)C(=O)CCC1 (stereo not given)	-2.2	0.3	72.7*	-9.3	28.7
